Results from PubChem BioAssay AID602173 (The Scripps Research Institute Molecular Screening Center, 2012).
Activity calls are given as the source filed them.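 The calls were made as follows: active = change in binding activity of 20% or more in either direction; inactive = change in binding activity under 20%.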

tested on: HepG2 proliferation, sulforhodamine B absorbance, 7-10 days; assay: growth effect on ER-negative hepatoma cells – cell-based, absorbance, HepG2, counter-screen for AHR activator project, late-stage follow-up (AID 602173); conditions: at 10 µM
Outline: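 System: human hepatoma HepG2 cells, estrogen receptor-negative; Buffer or medium: α-MEM growth medium with 10% fetal bovine serum; Compound dosing: one dose, 10 µM compound; Schedule: cells settled 24 h before dosing, exposure at 37 °C; Signal: SRB absorbance at 490 nm, 650 nm corrected; Read-out basis: proliferation relative to DMSO vehicle wells.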

| SMILES | proliferation change, negative = inhibition |
| --- | --- |
| Cc1csc(SCC(=O)Nc2ccc(Cl)cn2)n1 | 12.2% (inactive) |
| CCOc1ccc(-c2cc(C)n3nc(C(N)=O)cc3n2)cc1 | 11.8% (inactive) |
| Cc1nnc(N2C(=O)c3cccc4c([N+](=O)[O-])ccc(c34)C2=O)s1 | -12.8% (inactive) |
| Cc1c(-c2ccn[nH]2)cc(NC(=O)c2ccc(Cl)cc2)c(=O)n1N | -6% (inactive) |
| Cc1ccc(-c2cc(-c3cccs3)[nH]n2)c(O)c1 | -97.5% |
| Cn1c(C(=O)N2CCC(C(N)=O)CC2)cc2cc(Cl)ccc21 | 3.8% (inactive) |
| COc1ccc(NC(=O)c2cccc3c(Br)cccc23)cc1 | -38.5% |
| Cc1nc(N)nc(Nc2ccc(Cl)cc2)c1Br | -19.5% (inactive) |
| COc1ccccc1NC(=O)c1ccc(C(=O)Nc2ccccc2OC)nc1 | -49.8% |
| CCOC(=O)Cc1cc(-c2ccc(O)cc2)nc2ccc3ccccc3c12 | -29% |
